Measured values: publication PMC12951621 (Toxicology, 2025)
Blank lines part the entries; values can stand above or below the compound they belong to.

What was measured:
hTERT-RPTEC [1] = experiment: Uptake / intracellular accumulation and P ratio, hTERT-RPTEC in 96-well plates; type: in vitro ADME, human; details: 24 h, cell lysates and media
In short: (§1)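 Cells seeded uncoated at 32,000 per well in 96-well plates, grown 6 days at 37°C, 5% CO2, medium changed every 48 h. Exposed to test compound in 150 μL medium (PFAS 5 μM final). Medium sampled at 4 and 24 h; cells PBS-rinsed and M-PER lysed at 24 h. Acetonitrile precipitation with internal standards, then LC-MS/MS. Two-compartment model, P ratio = medium/cell concentration; n ≥ 3.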

hTERT-RPTEC-OAT1 [2] = type: in vitro ADME, human; details: 96-well plates; for Accumulation in cells versus medium: 24 h, cell lysates and media, OAT1-overexpressing cells
In short: as §1

hTERT-RPTEC-OAT1 [3] = experiment: Directional transport, recovery and P ratio, hTERT-RPTEC-OAT1 Transwells; type: in vitro ADME, human; details: for Recovery pattern, apical (A→B) versus basolateral (B→A) treatment: 24 h, donor and recipient media and cell lysates
In short: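 hTERT-RPTEC-OAT1 cells seeded on fibronectin-coated (100 μg/mL, 1 h, 37°C) Transwells at 22,050 cells/insert. Cultured 2 days at 37°C, 5% CO2; inserts under 65 Ω×cm2 TEER excluded. Test compound (PFAS 5 μM final) added apically (A→B) or basolaterally (B→A), fresh medium opposite. Both chambers sampled at 4 and 24 h; cells lysed (M-PER, 10 min, RT) at 24 h. LC-MS/MS after acetonitrile precipitation with internal standards. Three-compartment Bayesian MCMC fit gave P1–P4; P ratio = P2P4/P1P3; n ≥ 4.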

hTERT-RPTEC-OAT1 [4] = experiment: LDH release; type: cell-based, human; details: 24 hrs exposure, relative to vehicle controls, 96-well plates
In short: (§2)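 LDH activity measured with a biochemical kit in medium sampled after 24 h exposure to test compound. Expressed as % of vehicle-treated cultures. Compared by one-way ANOVA with Dunnett's post hoc test (p < 0.05). Replicates: n ≥ 3 in 96-well plates, n ≥ 4 in Transwells.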

hTERT-RPTEC-OAT1 [5] = experiment: TEER barrier integrity, hTERT-RPTEC-OAT1 Transwells; type: cell-based, human; details: 24 hrs post-treatment
In short: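 Resistance read with an epithelial voltohmmeter and Ag/AgCl probes after treatment. Blank-membrane resistance subtracted, then multiplied by 0.143 cm2 growth area; reported as Ω×cm2. Pre-treatment cultures under 65 Ω×cm2 excluded; n ≥ 4.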

[6] = design: species or system human; details: index chemical half-life 3.14 years divided by relative renal clearance
hTERT-RPTEC-OAT1 [7] = test system: hTERT-RPTEC-OAT1; design: species or system human; details: 96-well plates, two-compartment model
In short: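 96-well P ratio (medium/cell concentration, two-compartment model, assuming P1 = P2) entered a physiologically based kidney model. CLrenal,free was calculated from renal arterial blood flow (QK), proximal tubule flow (QPT) and P ratio, and predictions were set against literature human in vivo values.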

hTERT-RPTEC [8] = experiment: LDH release; type: cell-based, human; details: 24 hrs exposure, relative to vehicle controls, 96-well plates
In short: as §2

hTERT-RPTEC-OAT1 [9] = experiment: LDH release; type: cell-based, human; details: 24 hrs exposure, relative to vehicle controls, Transwells
In short: as §2

[10] = applied from the basolateral side (B→A)

Accumulation in cells versus medium (hTERT-RPTEC [1]): tended to accumulate more in cells | Accumulation in cells versus medium (hTERT-RPTEC-OAT1 [2]): tended to accumulate more in cells
Compound: O=S(=O)(O)CCC(F)(F)C(F)(F)C(F)(F)C(F)(F)C(F)(F)C(F)(F)C(F)(F)C(F)(F)F [8:2 FTS, 8:2 Fluorotelomer sulfonic acid]
Recovery pattern, apical (A→B) versus basolateral (B→A) treatment (hTERT-RPTEC-OAT1 [3]): divergent recovery patterns depending on dosing orientation

Compound: O=C(O)C(F)(F)C(F)(F)C(F)(F)C(F)(F)C(F)(F)C(F)(F)C(F)(F)F [PFOA, Perfluorooctanoic acid]
LDH release (hTERT-RPTEC-OAT1 [4]): small but significant increase in LDH release

Compound: O=C(O)C(F)(F)C(F)(F)C(F)(F)C(F)(F)C(F)(F)C(F)(F)C(F)(F)C(F)(F)C(F)(F)F [PFDA, Perfluorodecanoic acid]
TEER (hTERT-RPTEC-OAT1 [5]; [10]): small but significant decrease in TEER | Accumulation in cells versus medium (hTERT-RPTEC [1]): tended to accumulate more in cells | Accumulation in cells versus medium (hTERT-RPTEC-OAT1 [2]): tended to accumulate more in cells | Recovery pattern, apical (A→B) versus basolateral (B→A) treatment (hTERT-RPTEC-OAT1 [3]): divergent recovery patterns depending on dosing orientation

Compound: O=S(=O)(O)C(F)(F)C(F)(F)C(F)(F)C(F)(F)F [PFBS, Perfluorobutanesulfonic acid]
Predicted human half-life [6]: Days/Months

Compound: O=C(O)C(F)(F)C(F)(F)C(F)(F)C(F)(F)C(F)(F)F [PFHxA, Perfluorohexanoic acid]
Predicted human half-life [6]: Days/Months

P ratio, OAT1-overexpressing cells versus parental cells (hTERT-RPTEC-OAT1 [2]): roughly 100 fold lower | Intracellular association (hTERT-RPTEC-OAT1 [3]; ratios of measured concentrations): higher intracellular association | Predicted renal clearance, OAT1-overexpressing cells versus parental cells (hTERT-RPTEC-OAT1 [7]): significantly lower
Compound: C[C@H](Cn1cnc2c(N)ncnc21)OCP(=O)(O)O [Tenofovir, Tenofovir (TFV), reference compound]
Accumulation in cells versus medium (hTERT-RPTEC-OAT1 [2]): enhanced accumulation in the OAT1-overexpressing cells

LDH release (hTERT-RPTEC [8]): significant LDH release | LDH release (hTERT-RPTEC-OAT1 [4]): significant LDH release | LDH release (hTERT-RPTEC-OAT1 [9]): significant LDH release | TEER (hTERT-RPTEC-OAT1 [5]): pronounced reduction in TEER
Compound: CCCCCCCC[N+](CCCCCCCC)(CCCCCCCC)CCCCCCCC.[Br-] [TAB, tetraoctyl ammonium bromide, reference compound]

Compound: O=C(O)C(F)(F)C(F)(F)C(F)(F)C(F)(F)C(F)(F)C(F)(F)C(F)(F)C(F)(F)C(F)(F)C(F)(F)F [PFUnDA, Perfluoroundecanoic acid]
TEER (hTERT-RPTEC-OAT1 [5]; [10]): small but significant decrease in TEER | Accumulation in cells versus medium (hTERT-RPTEC [1]): tended to accumulate more in cells | Accumulation in cells versus medium (hTERT-RPTEC-OAT1 [2]): tended to accumulate more in cells | Recovery pattern, apical (A→B) versus basolateral (B→A) treatment (hTERT-RPTEC-OAT1 [3]): divergent recovery patterns depending on dosing orientation

Compound: O=S(=O)(O)C(F)(F)C(F)(F)C(F)(F)C(F)(F)C(F)(F)C(F)(F)C(F)(F)C(F)(F)F [PFOS, Perfluorooctanesulfonic acid]
Recovery pattern, apical (A→B) versus basolateral (B→A) treatment (hTERT-RPTEC-OAT1 [3]): divergent recovery patterns depending on dosing orientation
